Activity calls are given as the source filed them. The rule behind the calls is not given here.
Experiments:
[1] = target: Hyaluronidase (Bos taurus) (UniProt Q8SQG8+Q5E985); assay: Inhibition of bovine testes hyaluronidase using hyaluronic acid as substrate assessed as residual activity at 100 uM by nephelometric method relative to control; assay type: protein assay
Outline: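 Hyaluronidase assayed nephelometrically per supplier-recommended protocol. Compounds added from DMSO stock (100 mM), DMSO ≤1% of total volume; activity expressed as percent of activity with DMSO alone.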

Saccharomyces cerevisiae [2] = assay: Inhibition of Saccharomyces cerevisiae alpha-glucosidase using pNPG as substrate assessed as residual activity at 100 uM preincubated for 20 mins followed by substrate addition measured after 45 mins relative to control
Outline: (§1)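 α-Glucosidase (0.175 U/ml) in water with compound (1 µL DMSO dilution) pre-incubated 20 min at 37 °C. Then added PBS (140 mM, pH 7.2), reduced glutathione (9 mM) and pNPG (0.9 mM). Incubated 45 min at 37 °C, read at 400 nm. % inhibition = (AC−AS)/AC×100 vs DMSO-only control. Triplicates with blanks.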

[3] = tested on: beta-glucuronidase (Bos taurus); assay: Inhibition of bovine liver beta-glucuronidase using phenolphthalein beta-glucuronide as substrate assessed as residual activity measured liberation of phenolphthalein at 100 uM relative to control
[4] = Uncompetitive inhibition of Saccharomyces cerevisiae alpha-glucosidase using pNPG as substrate by Cornish-Bowden plot analysis
Saccharomyces cerevisiae [5] = assay: Uncompetitive inhibition of Saccharomyces cerevisiae alpha-glucosidase using pNPG as substrate at 0.17 to 100 uM by Lineweaver-Burk plot analysis
Saccharomyces cerevisiae [6] = assay: Uncompetitive inhibition of Saccharomyces cerevisiae alpha-glucosidase using pNPG as substrate at 0.17 to 100 uM by Dixon plot analysis
[7] = Inhibition of Saccharomyces cerevisiae alpha-glucosidase using pNPG as substrate at 100 uM preincubated for 20 mins followed by substrate addition measured after 45 mins; outline: as §1
Saccharomyces cerevisiae [8] = assay: Uncompetitive inhibition of Saccharomyces cerevisiae alpha-glucosidase using maltose as substrate assessed as ratio of Kik to Kiv at 8 uM
Outline: (§2)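 Maltose as substrate in the α-glucosidase protocol (20 min preincubation with inhibitor at 37 °C, then substrate incubation at 37 °C). Reaction stopped at 95 °C for 3 min, and released glucose measured with an HK/G6P-DH glucose kit. Vmax and Km by Lineweaver-Burk; Kik/Kiv ratio per Yang et al.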

Saccharomyces cerevisiae [9] = assay: Uncompetitive inhibition of Saccharomyces cerevisiae alpha-glucosidase using maltose as substrate assessed as ratio of Kik to Kiv at 4 uM; outline: as §2
Saccharomyces cerevisiae [10] = assay: Uncompetitive inhibition of Saccharomyces cerevisiae alpha-glucosidase using maltose as substrate assessed as ratio of Kik to Kiv at 2.4 uM; outline: as §2
Saccharomyces cerevisiae [11] = assay: Uncompetitive inhibition of Saccharomyces cerevisiae alpha-glucosidase using maltose as substrate assessed as ratio of Kik to Kiv at 2 uM; outline: as §2
Saccharomyces cerevisiae [12] = assay: Uncompetitive inhibition of Saccharomyces cerevisiae alpha-glucosidase using maltose as substrate assessed as ratio of Kik to Kiv at 1.6 uM; outline: as §2
Saccharomyces cerevisiae [13] = assay: Uncompetitive inhibition of Saccharomyces cerevisiae alpha-glucosidase using maltose as substrate assessed as ratio of Kik to Kiv at 1.2 uM; outline: as §2
Saccharomyces cerevisiae [14] = assay: Uncompetitive inhibition of Saccharomyces cerevisiae alpha-glucosidase using pNPG as substrate assessed as ratio of Kik to Kiv at 8 uM
Saccharomyces cerevisiae [15] = assay: Uncompetitive inhibition of Saccharomyces cerevisiae alpha-glucosidase using pNPG as substrate assessed as ratio of Kik to Kiv at 4 uM
Saccharomyces cerevisiae [16] = assay: Uncompetitive inhibition of Saccharomyces cerevisiae alpha-glucosidase using pNPG as substrate assessed as ratio of Kik to Kiv at 2.4 uM
Saccharomyces cerevisiae [17] = assay: Uncompetitive inhibition of Saccharomyces cerevisiae alpha-glucosidase using pNPG as substrate assessed as ratio of Kik to Kiv at 2 uM
Saccharomyces cerevisiae [18] = assay: Uncompetitive inhibition of Saccharomyces cerevisiae alpha-glucosidase using pNPG as substrate assessed as ratio of Kik to Kiv at 1.6 uM
Saccharomyces cerevisiae [19] = assay: Uncompetitive inhibition of Saccharomyces cerevisiae alpha-glucosidase using pNPG as substrate assessed as ratio of Kik to Kiv at 1.2 uM
Saccharomyces cerevisiae [20] = assay: Uncompetitive inhibition of Saccharomyces cerevisiae alpha-glucosidase using maltose as substrate at 0.17 to 100 uM by Lineweaver-Burk plot analysis; outline: as §2
Saccharomyces cerevisiae [21] = assay: Uncompetitive inhibition of Saccharomyces cerevisiae alpha-glucosidase using maltose as substrate at 0.17 to 100 uM by Dixon plot analysis
[22] = Uncompetitive inhibition of Saccharomyces cerevisiae alpha-glucosidase using maltose as substrate by Cornish-Bowden plot analysis

Structure (SMILES)	Activity [1]	Activity (Saccharomyces cerevisiae [2])	Activity [3]	further results
COC(=O)C1=CC(O)CN(Cc2cccnc2)C1 (configuration not stated)	99%	105%	102%	
COC(=O)C1=CC(O)CN(Cc2cc(=O)[nH]c(=O)[nH]2)C1 (configuration not stated)	100%	95%	97%	
COC(=O)C1=CC(O)CN(Cc2ccncc2)C1 (configuration not stated)	99%	94%	105%	
O=C(O)C1=CCCN(Cc2nc3ccccc3[nH]2)C1	100%	93%	100%	
O=C(O)C1=CC(O)CN(Cc2ccccc2)C1 (configuration not stated)	101%	95%	97%	
O=C(O)C1=CCCN(Cc2cc(=O)[nH]c(=O)[nH]2)C1	102%	97%	100%	
O=C(O)C1=CCCN(Cc2cccnc2)C1	99%	102%	102%	
O=C(O)C1=CC(O)CN(Cc2ccccn2)C1 (configuration not stated)	101%	2%	103%	Ki [4]: 5.3 µM; uncompetitive inhibition (Lineweaver-Burk) (Saccharomyces cerevisiae [5]): Active; Inhibition type (qualitative) (Saccharomyces cerevisiae [6]): Active; IC50 [7]: 2 µM
O=C(O)[C@H]1CN(Cc2ccccc2)CC[C@H]1O	100%	82%	102%	
O=C(O)[C@H]1CN(Cc2ccccn2)CC[C@H]1O	100%	95%	103%	
CCOC(=O)C1CN(Cc2ccccc2)CCC1O (mixture of isomers)	103%	100%	95%	
O=C(O)C1=CCCN(Cc2ccncc2)C1	99%	99%	95%	
O=C(O)[C@H]1CN(Cc2ccncc2)CC[C@H]1O	100%	85%	108%	
O=C(O)C1=CCCN(Cc2ccccn2)C1	101%	95%	96%	
O=C(O)C1=CCCN(Cc2ccccc2)C1	100%	97%	89%	
COC(=O)C1=CC(O)CN(Cc2ccccn2)C1 (configuration not stated)	100%	97%	103%	
O=C(O)[C@H]1CN(Cc2cccnc2)CC[C@H]1O	100%	97%	104%	
O=C(O)C1=CC(O)CN(Cc2ccncc2)C1 (configuration not stated)	104%	3%	103%	Ki [4]: 10.2 µM; uncompetitive inhibition (Lineweaver-Burk) (Saccharomyces cerevisiae [5]): Active; Inhibition type (qualitative) (Saccharomyces cerevisiae [6]): Active; IC50 [7]: 2 µM
O=C(O)C1=CC(O)CN(Cc2cc(=O)[nH]c(=O)[nH]2)C1 (configuration not stated)	100%	3%	102%	Ki [4]: 12.5 µM; uncompetitive inhibition (Lineweaver-Burk) (Saccharomyces cerevisiae [5]): Active; Inhibition type (qualitative) (Saccharomyces cerevisiae [6]): Active; IC50 [7]: 2 µM
COC(=O)C1=CC(O)CN(Cc2ccccc2)C1 (configuration not stated)	99%	92%	93%	
CCOC(=O)N1C=C(C(=O)OC)CCC1	100%	109%	96%	
O=C(O)C1=CC(O)CN(Cc2cccnc2)C1 (configuration not stated)	102%	2%	100%	Ratio (Saccharomyces cerevisiae [8]): 1.47; Ratio (Saccharomyces cerevisiae [9]): 1.2; Ratio (Saccharomyces cerevisiae [10]): 1.07; Ratio (Saccharomyces cerevisiae [11]): 1.09; Ratio (Saccharomyces cerevisiae [12]): 1.04; Ratio (Saccharomyces cerevisiae [13]): 1.05; Ratio (Saccharomyces cerevisiae [14]): 1.72; Ratio (Saccharomyces cerevisiae [15]): 1.49; Ratio (Saccharomyces cerevisiae [16]): 1.25; Ratio (Saccharomyces cerevisiae [17]): 0.998; Ratio (Saccharomyces cerevisiae [18]): 1.09; Ratio (Saccharomyces cerevisiae [19]): 1.03; inhibition (Saccharomyces cerevisiae [20]): Active; inhibition (Saccharomyces cerevisiae [21]): Active; Ki [22]: 0.8 µM; Ki [4]: 1.2 µM; uncompetitive inhibition (Lineweaver-Burk) (Saccharomyces cerevisiae [5]): Active; Inhibition type (qualitative) (Saccharomyces cerevisiae [6]): Active; IC50 [7]: 2.34 µM
